The test system of data set [1] is CD40 mRNA. The data set can be described thus: […] CD40 expression in BCL1 cells treated with 1 uM peptide nucleic acid (PNA)conjugate; n=3. It is filed as functional, cell-based. The conditions noted are these: Mus musculus. In a few lines: (§1)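 Mouse BCL1 cells in DMEM with 10% FBS, given conjugate at 1, 3 or 10 μM by free uptake (no transfection agent) for 3 days. Cells trypsinised and stained 1 h with FITC anti-CD40 (HM40-3) or isotype control, then surface CD40 read by flow cytometry. Results are % untreated control, mean ± SD, n = 3.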

In data set [2] the test system is CD40 mRNA. Kind of data set: […] CD40 expression in BCL1 cells treated with 10 uM peptide nucleic acid (PNA)conjugate; n=3. The format is functional, cell-based. The conditions noted are these: Mus musculus. Put shortly:
as §1

Data set [3] relates to BCL1. Kind of data set: Inhibitory concentration against BCL1 cell proliferation in WST-1 assay. It is filed as functional, Mus musculus. Put shortly:
(§2)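 BCL1 cells, 2000 per well, grown in DMEM with 10% FBS at 37 °C and 5% CO2. Exposed to conjugate for 3 days, then viable cells read by WST-1 absorbance at 450 nm. Value is the concentration at which absorbance fell below 50% of untreated control; triplicates.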
On the technique in general: Tetrazolium assays rely on reduction of a dye to a coloured formazan, in cell work by metabolically active cells.

The nature of data set [4]: Average tissue concentration of conjugate at a dose of 3 mg/Kg in BALB/c mice large intestine when given i.v. measured after 24 h; n=3. The format is ADME, tissue-based. The conditions noted are these: mouse, in vivo, iv.
Data set [5] can be described thus: Average tissue concentration of conjugate at a dose of 3 mg/Kg in BALB/c mice MLN when given i.v. measured after 24 h; n=3. The format is ADME. The conditions noted are these: mouse, in vivo, iv.
A short description of data set [6]: Average tissue concentration of conjugate at a dose of 3 mg/Kg in BALB/c mice injection site when given s.c. measured after 24 h; n=3. The format is ADME. The conditions noted are these: mouse, in vivo, sc.
Data set [7] in a line: Average tissue concentration of conjugate at a dose of 3 mg/Kg in BALB/c mice large intestine when given s.c. measured after 24 h; n=3. It is filed as ADME, tissue-based. The conditions noted are these: mouse, in vivo, sc.
Data set [8] is described as follows: Average tissue concentration of conjugate at a dose of 3 mg/Kg in BALB/c mice skeletal muscle when given i.v. measured after 24 h; n=3. The format is ADME, tissue-based. The conditions noted are these: mouse, in vivo, iv.
Data set [9] in a line: Average tissue concentration of conjugate at a dose of 3 mg/Kg in BALB/c mice skeletal muscle when given s.c. measured after 24 h; n=3. The conditions noted are these: mouse, in vivo, sc. The format is ADME, tissue-based.
The nature of data set [10]: Average tissue concentration of conjugate at a dose of 3 mg/Kg in BALB/c mice small intestine when given i.v. measured after 24 h; n=3. The conditions noted are these: mouse, in vivo, iv. The format is ADME, tissue-based.
Data set [11] in a line: Average tissue concentration of conjugate at a dose of 3 mg/Kg in BALB/c mice small intestine when given s.c. measured after 24 h; n=3. The conditions noted are these: mouse, in vivo, sc. It is filed as ADME, tissue-based.
Data set [12] is described as follows: Average tissue concentration of conjugate at a dose of 3 mg/Kg in BALB/c mice MLN when given s.c. measured after 24 h; n=3. The format is ADME. The conditions noted are these: mouse, in vivo, sc.
Data set [13] in a line: Average tissue concentration of conjugate at a dose of 3 mg/Kg in BALB/c mice skin when given i.v. measured after 24 h; n=3. It is filed as ADME. The conditions noted are these: mouse, in vivo, iv.
Data set [14] can be described thus: Average tissue concentration of conjugate at a dose of 3 mg/Kg in BALB/c mice skin when given s.c. measured after 24 h; n=3. It is filed as ADME. The conditions noted are these: mouse, in vivo, sc.
A short description of data set [15]: Average tissue concentration of conjugate at a dose of 3 mg/Kg in BALB/c mice heart when given i.v. measured after 24 h; n=3. The format is ADME, tissue-based. The conditions noted are these: mouse, in vivo, iv.
The nature of data set [16]: Average tissue concentration of conjugate at a dose of 3 mg/Kg in BALB/c mice heart when given s.c. measured after 24 h; n=3. It is filed as ADME, tissue-based. The conditions noted are these: mouse, in vivo, sc.
A short description of data set [17]: Average tissue concentration of conjugate at a dose of 3 mg/Kg in BALB/c mice liver when given i.v. measured after 24 h; n=3. It is filed as ADME, tissue-based. The conditions noted are these: mouse, in vivo, iv.
Data set [18] in a line: Average tissue concentration of conjugate at a dose of 3 mg/Kg in BALB/c mice liver when given s.c. measured after 24 h; n=3. The conditions noted are these: mouse, in vivo, sc. The format is ADME, tissue-based.
A short description of data set [19]: Average tissue concentration of conjugate at a dose of 3 mg/Kg in BALB/c mice lungs when given i.v. measured after 24 h; n=3. The format is ADME. The conditions noted are these: mouse, in vivo, iv.
A short description of data set [20]: Average tissue concentration of conjugate at a dose of 3 mg/Kg in BALB/c mice lungs when given s.c. measured after 24 h; n=3. The conditions noted are these: mouse, in vivo, sc. It is filed as ADME.
Data set [21] in a line: Average tissue concentration of conjugate at a dose of 3 mg/Kg in BALB/c mice kidney when given i.v. measured after 24 h; n=3. The format is ADME. The conditions noted are these: mouse, in vivo, iv.
Data set [22] in a line: Average tissue concentration of conjugate at a dose of 3 mg/Kg in BALB/c mice kidney when given s.c. measured after 24 h; n=3. It is filed as ADME. The conditions noted are these: mouse, in vivo, sc.
Data set [23] can be described thus: Average tissue concentration of conjugate at a dose of 3 mg/Kg in BALB/c mice spleen when given i.v. measured after 24 h; n=3. The format is ADME, tissue-based. The conditions noted are these: mouse, in vivo, iv.
Data set [24] can be described thus: Average tissue concentration of conjugate at a dose of 3 mg/Kg in BALB/c mice spleen when given s.c. measured after 24 h; n=3. The conditions noted are these: mouse, in vivo, sc. It is filed as ADME, tissue-based.
A short description of data set [25]: Average tissue concentration of conjugate at a dose of 3 mg/Kg in BALB/c mice testes when given i.v. measured after 24 h; n=3. It is filed as ADME, tissue-based, Testis. The conditions noted are these: mouse, in vivo, iv.
Data set [26] can be described thus: Average tissue concentration of conjugate at a dose of 3 mg/Kg in BALB/c mice testes when given s.c. measured after 24 h; n=3. It is filed as ADME, tissue-based, Testis. The conditions noted are these: mouse, in vivo, sc.
A short description of data set [27]: Average tissue concentration of conjugate at a dose of 3 mg/Kg in BALB/c mice pancreas when given i.v. measured after 24 h; n=3. The conditions noted are these: mouse, in vivo, iv. The format is ADME.
Data set [28] can be described thus: Average tissue concentration of conjugate at a dose of 3 mg/Kg in BALB/c mice pancreas when given s.c. measured after 24 h; n=3. The conditions noted are these: mouse, in vivo, sc. It is filed as ADME.
The nature of data set [29]: Half-life of the conjugate when treated with 25% murine serum for enzymatic stability. It is filed as ADME. The conditions noted are these: mouse. Put shortly: (§3)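 Conjugates at 20 μM in 10% FBS RPMI 1640 medium or 25% mouse serum (Hepes-stabilised, diluted in PBS, pH 7.1–7.4), incubated at 37 °C. Sampled to 168 h (FBS) or 48 h (serum); proteins precipitated with 10% DCA, PNA 6mer internal standard added. Analysed by C3 RP-HPLC at 60 °C; t1/2 from normalised full-length peak area versus time.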

The nature of data set [30]: Half-life of the conjugate when treated with 10% foetal bovine serum for enzymatic stability; No degradation observed within the period of time indicated. The format is ADME, Bos taurus. The conditions noted are these: cattle. Put shortly: as §3
Data set [31] relates to CD40 mRNA. The data set can be described thus: […] CD40 expression in BCL1 cells treated with 3 uM peptide nucleic acid (PNA)conjugate; n=3. It is filed as functional, cell-based. The conditions noted are these: Mus musculus. In a few lines: as §1
The test system of data set [32] is BCL1. The data set can be described thus: Inhibitory concentration against BCL1 cell proliferation in WST-1 assay; Range 5-10. It is filed as functional, Mus musculus. Put shortly:
as §2

Data set [33] can be described thus: Half-life of the conjugate when treated with 10% foetal bovine serum for enzymatic stability. It is filed as ADME, Bos taurus. The conditions noted are these: cattle. In a few lines:
as §3

Data set [34] has as its system BCL1. Kind of data set: Inhibitory concentration against BCL1 cell proliferation in WST-1 assay; Range 10-20. The format is functional, Mus musculus. Put shortly:
as §2

A short description of data set [35]: Half-life of the conjugate when treated with 25% murine serum for enzymatic stability; Range 2-3 h. It is filed as ADME. The conditions noted are these: mouse. Put shortly: as §3
The nature of data set [36]: Half-life of the conjugate when treated with 25% murine serum for enzymatic stability; No data available. The format is ADME. The conditions noted are these: mouse. In a few lines: as §3

Each structure is given as a SMILES string. Starred links: 1 amine or outer side, 2 acyl side, 3 side chain; linkers in the order of their positions; H or OH if unused. Non-standard residues stand in square brackets, D forms with d. Residues, ends and D or L forms follow the SMILES beside them. X1 = NCCCC(CC(=O)[*:2])N[*:1]

For orientation: half-life means the time needed for the level to fall by half in the phase considered. A high value points to slow loss. Regarding `NCCCC[C@@H](C=O)NC(=O)[C@H](CCCCN)NC(=O)[C@H](CCCCN)NC(=O)[C@H](CCCCN)NC(=O)[C@H](CCCCN)NC(=O)[C@H](CCCCN)NC(=O)[C@H](CCCCN)NC(=O)[C@H](CCCCN)NC(=O)[C@@H](N)CCCCN`, the UTC in data set [1] is 88% [middle of 7 runs]; in [2], 39% [middle of 7 runs]. The “IC50 for cell proliferation” value in data set [3] worked out at 20 µM. Also, the Biodistribution in data set [4] came to 2.07 ug equiv/g; in [5], 1.94 ug equiv/g; in data set [6], 20 ug equiv/g; in data set [7], 0.31 ug equiv/g; in [8], 0.29 ug equiv/g; in data set [9], 0.2 ug equiv/g. The Biodistribution in data set [10] turned out to be 1.31 ug equiv/g; in [11], 0.26 ug equiv/g; in data set [12], 0.76 ug equiv/g; in [13], 1.25 ug equiv/g; in data set [14], 0.75 ug equiv/g; in [15], 0.18 ug equiv/g. Moreover, the Biodistribution in data set [16] is 0.07 ug equiv/g; in data set [17], 11.47 ug equiv/g; in data set [18] it was 5.44 ug equiv/g; in data set [19], 0.22 ug equiv/g; in data set [20], 0.1 ug equiv/g; in data set [21] it was 12.74 ug equiv/g. Moreover, the Biodistribution in data set [22] is reported as 11.55 ug equiv/g; in data set [23], 3.68 ug equiv/g; in data set [24], 1.51 ug equiv/g; in [25] it was 0.38 ug equiv/g; in data set [26], 0.23 ug equiv/g; in [27], 0.6 ug equiv/g. Further, in [28], the Biodistribution came to 0.2 ug equiv/g. Further, the half-life in data set [29] is 6.7 h; in [30] it was above 168 h.
Consider `NCCCC[C@@H](C=O)NC(=O)CC(CCCN)NC(=O)CC(CCCN)NC(=O)CC(CCCN)NC(=O)CC(CCCN)NC(=O)CC(CCCN)NC(=O)CC(CCCN)NC(=O)CC(CCCN)NC(=O)CC(N)CCCN` (stereo partly drawn), for which the figures for the UTC in [1], in [31] and in data set [2] were 94%, 81% and 66%, respectively. The Cell viability in data set [32] stood at 10 µM. The half-life is above 48 h in data set [29] and above 168 h in [33].
By IC50 is commonly meant the concentration that inhibits the measured activity by half. A lower IC50 goes with greater potency. For `NCCCC[C@@H](C=O)NC(=O)[C@H](CCCCN)NC(=O)[C@H](CCCCN)NC(=O)[C@H](CCCN=C(N)N)NC(=O)[C@H](CCCCN)NC(=O)[C@H](CCCCN)NC(=O)[C@H](CCCN=C(N)N)NC(=O)[C@H](CCCCN)NC(=O)[C@@H](N)CCCCN` (H-KKRKKRKKK-aldehyde), the UTC in [1] was determined as 90%; in [31], 76%; in [2], 43%. In [34], this compound gave an IC50 of 20 µM. Further, the half-life in data set [33] is 90 h; in data set [35], 3 h.
Take `NCCCC[C@@H](C=O)NC(=O)[C@H](CCCCN)NC(=O)[C@H](CCCCN)NC(=O)CC(CCCN)NC(=O)[C@H](CCCCN)NC(=O)[C@H](CCCCN)NC(=O)CC(CCCN)NC(=O)[C@H](CCCCN)NC(=O)[C@@H](N)CCCCN` (stereo partly drawn) (H-KK[X1]KK[X1]KKK-aldehyde): the figures for the UTC in data set [1], in data set [31] and in [2] were 98%, 82% and 61%, respectively. Also, the Cell viability in data set [32] is 10 µM. Further, in data set [33], the half-life is above 168 h. The T1/2 result in data set [36] was “No data available”.

Values taken from ChEMBL document CHEMBL1141128, “Structure-activity relationship study on a simple cationic peptide motif for cellular delivery of antisense peptide nucleic acid” (J Med Chem, 2005).
